Results published in publication PMC8056934 (Journal of Applied Glycoscience, 2017).
“Also recorded” adds a separate entry of the source. Blank lines part the entries; values can stand above or below the molecule they belong to.

Legend:
[1] = Stability of 3ketoLG in buffer; type: physicochemical; details: for k: 10 mM 3ketoLG; for Ea: linear regression of the Arrhenius equation
In short: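 Ketosugar is incubated at 30–70 °C in 50 mM sodium phosphate or 50 mM sodium acetate (pH 4.0, 5.0) buffers. At each time point, aliquots are diluted 1:20 into 1 mM acetic acid and quantified by HPLC. k comes from a single-exponential fit of the time course, and t1/2 = ln2/k. Ea at each pH comes from linear Arrhenius regression.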

[2] = Stability of 3ketoLG in acid; type: physicochemical; details: 100 °C, 1 h
In short: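 Test ketosugar at 10 mM is dissolved in HCl (1, 10 or 100 mM) and held at 100 °C for 1 h. After cooling, samples are diluted 1:20 in water. Remaining ketosugar is quantified by HPLC (50 µL injection) on a KS-801 column with water eluent and charged-aerosol detection.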

[3] = Heat treatment of 3ketoLG and 3ketoMeβGlc in sodium phosphate buffer, HPLC; type: physicochemical; details: sodium phosphate buffer 50 mM, pH 8.0, 60 min at 60 °C
In short: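 Samples are analysed by HPLC on a Shodex SUGAR KS-801 column (8.0 × 300 mm). Water is the eluent at 1 mL/min and 60 °C, with corona charged-aerosol detection. Chromatograms taken before and after heat treatment are compared.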

[4] = Solubility in aqueous solution; type: physicochemical; details: aqueous solution / reaction mixture
pyranose oxidase (P2O) = pyranose oxidase (P2O) (Trametes versicolor, UniProt P79076); assay: Measurement of P2O activity; type: biochemical, Coriolus sp.; details: for Km: P2O, LG: linear S–V relationship between 4 and 40 mM
[5] = 30 °C and pH 7.0; cited from earlier work
[6] = substrate 10 mM, 30 °C, MOPS-Na buffer 25 mM, pH 7.5

Compound: O=C1[C@@H](O)[C@@H]2OC[C@@H](O2)[C@H]1O [3ketoLG, 1,6-anhydro-β-D-ribo-hexopyranos-3-ulose]
k ([1]; pH 4.0, 70 °C, sodium acetate buffer 50 mM): 0.062 ± 0.002 h⁻¹
k ([1]; pH 5.0, 70 °C, sodium acetate buffer 50 mM): 0.20 ± 0.01 h⁻¹
k ([1]; pH 6.0, 40 °C, sodium phosphate buffer 50 mM): 0.028 ± 0.003 h⁻¹
k ([1]; pH 6.0, 50 °C, sodium phosphate buffer 50 mM): 0.085 ± 0.005 h⁻¹
k ([1]; pH 6.0, 60 °C, sodium phosphate buffer 50 mM): 0.32 ± 0.04 h⁻¹
k ([1]; pH 6.0, 70 °C, sodium phosphate buffer 50 mM): 1.0 ± 0.1 h⁻¹
Ea ([1]; pH 6.0): 26.1 kcal/mol
k ([1]; pH 7.0, 30 °C, sodium phosphate buffer 50 mM): 0.043 ± 0.003 h⁻¹
k ([1]; pH 7.0, 40 °C, sodium phosphate buffer 50 mM): 0.13 ± 0.01 h⁻¹
k ([1]; pH 7.0, 50 °C, sodium phosphate buffer 50 mM): 0.33 ± 0.02 h⁻¹
k ([1]; pH 7.0, 60 °C, sodium phosphate buffer 50 mM): 1.7 ± 0.1 h⁻¹
k ([1]; pH 7.0, 70 °C, sodium phosphate buffer 50 mM): 4.4 ± 0.1 h⁻¹
Ea ([1]; pH 7.0): 24.4 kcal/mol
k ([1]; pH 8.0, 30 °C, sodium phosphate buffer 50 mM): 0.083 ± 0.005 h⁻¹
k ([1]; pH 8.0, 40 °C, sodium phosphate buffer 50 mM): 0.21 ± 0.02 h⁻¹
k ([1]; pH 8.0, 50 °C, sodium phosphate buffer 50 mM): 0.57 ± 0.03 h⁻¹
k ([1]; pH 8.0, 60 °C, sodium phosphate buffer 50 mM): 3.0 ± 0.1 h⁻¹
k ([1]; pH 8.0, 70 °C, sodium phosphate buffer 50 mM): 9.1 ± 0.4 h⁻¹
Ea ([1]; pH 8.0): 24.9 kcal/mol
Decrease of 3ketoLG ([2]; 1 mM HCl): No significant decrease
3ketoLG remained ([2]; 100 mM HCl): > 90%
Change on heat treatment (HPLC) [3]: significantly decreased
Solubility [4]: poor solubility; also recorded: low solubility

Compound: O[C@@H]1[C@@H](O)[C@@H]2OC[C@@H](O2)[C@H]1O [LG, 1,6-anhydro-β-D-glucopyranose]
Km (pyranose oxidase (P2O)): > 40000 µM
Specific activity of P2O (pyranose oxidase (P2O); [6]): 0.018 U/mg-solid

Compound: O=C1CO[C@H](CO)[C@@H](O[C@@H]2O[C@H](CO)[C@@H](O)[C@H](O)[C@H]2O)[C@@H]1O [1,5-anhydro-4-O-β-D-glucopyranosyl-D-fructose]
half-life [5]: 17 h

Second part, the molecule after the results:

Oxidation by P2O (pyranose oxidase (P2O)): did not oxidize
Compound: COC1OC(CO)C(O)C(O)C1O [methyl-α-D-glucopyrnaoside]

Km (pyranose oxidase (P2O)): 1000 µM
Specific activity of P2O (pyranose oxidase (P2O); [6]): 5.1 U/mg-solid
Specific activity of P2O relative to D-glucose (pyranose oxidase (P2O); substrate 10 mM, 30 °C, MOPS-Na buffer 25 mM, pH 7.5, D-glucose = 100 %): 100%
Compound: OC[C@H]1OC(O)[C@H](O)[C@@H](O)[C@@H]1O (stereo partly drawn) [D-glucose]

Oxidation by P2O (pyranose oxidase (P2O)): did not oxidize
Compound: O=C[C@H](O)[C@@H](O)[C@H](O[C@@H]1O[C@H](CO)[C@@H](O)[C@H](O)[C@H]1O)[C@H](O)CO [cellobiose]
